Screening data deposited in PubChem by several laboratories.
Rows were chosen to be rich in hits. Some 2.6% of all compounds tested hit in one or more screens of this group.
PAD4 FP inh: human PAD4 inhibitors, primary screen, biochemical, fluorescence polarization, 1536-well format | Protein-arginine deiminase type-4 (Homo sapiens), Q9UM07 | inhibition, % at 6.36 µM | hit rate 0.41% among 330,000 | recombinant PAD4, RCA probe fluorescence polarization | AID 485272, 2010;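 active means percent inhibition above a cutoff equal to the mean of all tested compounds plus 3 SD, cut at about 15% in these data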
Target sequence (Q9UM07 whole entry, looked up): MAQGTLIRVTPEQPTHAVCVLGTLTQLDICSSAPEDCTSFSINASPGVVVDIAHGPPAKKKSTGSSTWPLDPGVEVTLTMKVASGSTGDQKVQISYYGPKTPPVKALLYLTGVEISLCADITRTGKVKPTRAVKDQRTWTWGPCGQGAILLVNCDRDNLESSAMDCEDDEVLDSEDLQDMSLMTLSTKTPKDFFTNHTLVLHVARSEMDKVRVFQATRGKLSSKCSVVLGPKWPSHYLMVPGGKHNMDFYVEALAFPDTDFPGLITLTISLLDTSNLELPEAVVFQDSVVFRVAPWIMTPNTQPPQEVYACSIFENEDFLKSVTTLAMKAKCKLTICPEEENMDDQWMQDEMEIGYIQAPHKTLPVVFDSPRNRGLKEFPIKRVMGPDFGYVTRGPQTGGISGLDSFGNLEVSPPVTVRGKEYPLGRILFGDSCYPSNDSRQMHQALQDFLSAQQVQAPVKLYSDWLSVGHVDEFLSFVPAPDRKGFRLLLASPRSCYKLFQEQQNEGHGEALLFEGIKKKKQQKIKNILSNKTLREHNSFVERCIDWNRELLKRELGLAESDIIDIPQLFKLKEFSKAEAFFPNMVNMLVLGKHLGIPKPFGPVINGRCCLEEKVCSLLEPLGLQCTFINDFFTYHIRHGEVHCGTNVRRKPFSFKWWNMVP
Apaf1 inhib: inhibitors of human Apaf-1 apoptosome, primary screen, biochemical, DEVD-Rh110 fluorescence, uHTS | Apoptotic protease-activating factor 1 (Homo sapiens), O14727 | reconstituted apoptosome caspase-3 activity | inhibition, % at 20 µM | hit rate 0.71% among 330,000 | AID 489030, 2010; active means inhibition of at least 40% at 20 µM
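Material: biochemical Apaf-1 apoptosome reconstitution. Medium: Hepes buffer, pH 7.5. Also added: cytochrome c activation, bis-DEVD rhodamine 110 substrate. Timing: 30 min compound preincubation, 50 min activation, room temperature. Measured by: rhodamine 110 fluorescence at Ex 480/Em 540 nm.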
PRMT1 inh: PRMT1 methyltransferase inhibitors, primary screen, biochemical, fluorescence polarization; Protein arginine N-methyltransferase 1 (Homo sapiens), Q99873; recombinant PRMT1, activity-based probe fluorescence polarization; inhibition, % at 2.79 µM; hit rate 1.3% among 370,000;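 active means inhibition above about 21% made by adding two undisclosed values, limit read from the data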
GSTO1 inh: inhibitors of recombinant GSTO1, primary screen, counter-screen for RBBP9 inhibitor project, biochemical, fluorescence polarization. hit rate 1.1% among 300,000. Glutathione S-transferase omega-1 (Homo sapiens), P78417. inhibition, % at 5.96 µM. activity-based probe fluorescence polarization;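 active means inhibition above the campaign mean inhibition plus 3 SD, cut at about 35% in these data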
TDP2 absorb: human TDP2 enzyme inhibitors, primary screen, biochemical, epi absorbance, recombinant enzyme; Tyrosyl-DNA phosphodiesterase 2 (Homo sapiens), O95551; T5PNP hydrolysis, p-nitrophenol absorbance 415 nm; inhibition, % at 12.8 µM; hit rate 0.34% among 370,000;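 active means inhibition above the mean of all tested compounds plus 3 SD, set per campaign, cut at about 25% in these data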
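System – recombinant human TDP2 · Quantity – TDP2 enzyme at 120 nM final · Doses – single concentration, 12.8 µM nominal, with 1% DMSO · Incubation – 2 h at 37 °C · Measured by – epi absorbance of p-nitrophenol freed from T5PNP by hydrolysis · Read-out – % inhibition relative to enzyme-containing and enzyme-free wells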
A number is an active result; – = inactive; · = no result given.

SMILES	PAD4 FP inh	Apaf1 inhib	PRMT1 inh	GSTO1 inh	TDP2 absorb
CC(C)CCN1C(=O)c2cccc3c(N)ccc(c23)C1=O	24.0	–	157.6	–	–
CCCNC(=O)C[C@H]1CC[C@H]2[C@@H](COc3ccc(NC(=O)Nc4ccc(C#N)cc4)cc3C(=O)N2C)O1	·	·	–	·	–
CCn1c(SCC(=O)c2ccc(O)c(O)c2)nnc1-c1ccccc1OC	–	–	–	–	–
C#CCOCCOCCOCCNc1nc(N2CCN(C(=O)CCCCCCCCCCNC(=O)[C@H](CO)n3cc(CCCCCN)nn3)CC2)nc(N2CCN(C(=O)CCCCCCCCCCNC(=O)[C@H](CCCN=C(N)N)n3cc(C[C@@H](C)CC)nn3)CC2)n1	–	60.9	·	–	·
CC(C)C(C(=O)O)N1C(=O)/C(=C/c2cccn2C)SC1=S (stereo unspecified)	–	·	–	–	–
CCCC(=O)N1CCC(C(=O)NC2CCCc3ccccc32)CC1 (stereo unspecified)	·	·	–	·	–
CCc1ccc(CNCCNC(=O)c2ccco2)cc1	·	·	21	·	–
CCN1CCN(c2ccc(NC(=O)CCc3c(C)nc4c(-c5ccccc5)c(C)nn4c3C)cc2)CC1	–	48	–	–	–
CC1(C(=O)Nc2cnc3ccccc3c2)CCN1C(=O)c1ccccc1CCc1ccccc1 (stereo unspecified)	·	·	–	·	–
C(=C\c1ccccc1)/CN1CCN(C(c2nnnn2Cc2ccccc2)C2CC2)CC1 (stereo unspecified)	·	·	–	·	–
Cc1ccc2c(c1)c1nnc(SCC(=O)N3CCN(c4ccc(F)cc4)CC3)nc1n2CC(=O)O	–	–	22	–	–
CC(C)NC(=O)CSc1nc2ccccc2n1CC(=O)N(C(C)C)C(C)C	·	·	–	·	–
COC(=O)C[C@@H]1C=C[C@@H](NS(=O)(=O)c2ccc(OC)cc2)[C@@H](CO)O1	·	·	–	·	–
CC(OC(=O)c1ccccc1C(=O)N(C)c1ccccc1)C(=O)Nc1ccc(C(N)=O)cc1 (stereo unspecified)	–	–	–	–	–
CSC1=N/C(=C\c2ccc(C)s2)C(=O)S1	–	–	–	–	–
C#CCOCCOCCOCCNc1nc(N2CCN(C(=O)[C@H]([C@@H](C)CC)n3cc(CCCN=C(N)N)nn3)CC2)nc(N2CCN(C(=O)[C@H](CCCCN)n3cc(CCCC)nn3)CC2)n1	–	–	–	–	–
C[C@@H](NC(=O)[C@@H]1CCCN1C(=O)[C@@H]1CCCN1)c1ccccc1	·	·	–	·	–
COc1ccc(NC(=O)n2nc(OC(=O)c3cccs3)cc2N)cc1	–	–	24.3	–	–
C#CCOCCOCCOCCNc1nc(N2CCN(C(=O)CCCCCCCCCCNC(=O)Cn3cc(CCCCCN)nn3)CC2)nc(N2CCN(C(=O)CCCCCCCCCCNC(=O)Cn3cc(C[C@@H](C)O)nn3)CC2)n1	–	71	·	–	·
Cc1nn(C(C)C(=O)NC2C(=O)N3C(C(=O)O)=C(CSc4nnnn4C)CSC23)cc1Cl (stereo unspecified)	–	–	24	–	–
O=C(Nc1ccccc1)Oc1ccc[nH]c1=O	–	61	–	–	–
CC(C)C(=O)OCCCN1C(=O)CCC12CCC(c1ccccc1)CC2 (stereo unspecified)	·	·	–	·	–
CC1CCCCN1S(=O)(=O)c1ccc(C(=O)N(CCCN(C)C)c2nc3ccc(Br)cc3s2)cc1 (stereo unspecified)	–	67	–	–	–
O=C(CCN1CCOCC1)c1ccc2c(c1)OCCO2	–	–	24	–	–
CCOc1ccc(/C=C2\CCCc3c2nc2ccccc2c3C(=O)O)cc1OC	27	–	·	–	·
SMILES	PAD4 FP inh	Apaf1 inhib	PRMT1 inh	GSTO1 inh	TDP2 absorb
Cc1cc(C)nc(SCC(=O)c2ccc(F)cc2)n1	–	–	–	–	–
CCCn1c2ccccc2c2nnc(SCC(=O)OC)nc21	–	–	–	–	–
COCCN(C(=O)CCl)C(C(=O)NC1CCCCC1)c1ccccc1C (stereo unspecified)	–	–	–	99	–
Cc1cc(C(F)F)nn1CC(=O)NC1C(=O)N2C(C(=O)O)=C(CSc3nnnn3C)CSC12 (stereo unspecified)	–	–	24	–	–
O=C(Nc1ccc2c(c1)OCCO2)NC1(C(F)(F)F)Oc2ccccc2O1	–	–	–	–	–
COc1ccc(CCNC(=O)COC(=O)CSc2ccc(C(N)=O)cc2[N+](=O)[O-])cc1OC	·	·	22	·	–
COc1cc(C(=S)N2CCN(c3ccccc3Cl)CC2)cc(O)c1O	–	–	–	37	–
CCCCN1C(=N)N([C@@H](C)CN2CCC[C@H]2CN2C(N)=NC[C@@H]2Cc2ccccc2)C[C@H]1[C@H](C)CC	–	–	–	·	–
CN(C)c1ccc(C=Nc2ccccc2)cc1	–	–	–	–	–
COc1ccc(CNC(=O)c2sc(=S)n(-c3ccccc3)c2N)cc1	–	–	21.2	–	–
c1ccc(C[C@H]2CNCCN2CC2CCCCC2)cc1	–	–	–	–	–
CCOc1ccccc1N1C(=O)CC(Nc2ccc(N3CCOCC3)cc2)C1=O (stereo unspecified)	18.6	–	–	–	–
O=C(Nc1ccc2c(c1)OCCO2)C(c1ccccc1)n1c(=O)c(-c2cc3ccccc3[nH]2)nc2ccccc21 (stereo unspecified)	·	·	–	·	–
COc1ccc(NC(=O)Nc2c(O)ccc3ccccc23)cc1	–	–	–	37.2	–
CC(C)NC(=O)[C@]1(C#N)CC(=O)N(C)[C@@H]1c1ccccc1	·	·	–	·	–
Nc1sccc1C(=O)N1CCN(c2ccccc2)CC1	·	·	–	·	–
CC12CCC(C(=NO)C1=O)C2(C)C (stereo unspecified)	·	·	–	·	–
CCc1ccc(-n2nc3cc(C)c(N)cc3n2)cc1	–	–	–	35.8	–
Cc1cc(N2CCN(C(=O)OC(C)(C)C)C[C@H]2C)ccc1Br	·	·	–	·	–
COc1ccc(OC)c(CN2C(=O)CCC2(C)c2nnnn2-c2c(C)cccc2C)c1 (stereo unspecified)	·	·	–	·	–
C#CCOc1ccc(/C=C2/C(=O)N(c3ccc(S(N)(=O)=O)cc3)N=C2C)cc1OC	·	·	–	·	–
CC(=O)Nc1ccc(SC[C@H](C)CN2CC[C@H](C(C)(C)C)CCC2=O)cc1	–	–	24	·	–
O=C(N/N=C/c1cc(Br)c(O)c(Br)c1)c1cc2c(ccc3ccccc32)o1	·	–	–	·	–
